Compounds with a hit are over-represented: about 2.3% of the library has one in this group of screens.
Fam108B counter: counter-screen for RBBP9 inhibitors: inhibitors of mouse Fam108B. inhibition, % at 9.51 µM. actives 0.33% (n = 300,000). recombinant Fam108B, FP-Rh probe fluorescence polarization. AID 1947;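 active means inhibition above the screen mean inhibition plus 3 SD, computed separately per campaign, cut at about 18% in these data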;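 further: inhibitors lower polarization as less probe binds the enzyme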
RBBP9 inh: inhibitors of human serine hydrolase RBBP9 | recombinant RBBP9, FP-Rh probe fluorescence polarization | inhibition, % at 7.94 µM | actives 0.2% (n = 220,000);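 active means inhibition above the campaign mean of all tested compounds plus 3 SD, cut at about 14% in these data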
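system = RBBP9 protein | input = RBBP9 at 2.5 µM in dispensed solution, before mixing | measured by = fluorescence polarization (mP), excitation 525 nm, emission 598 nm | incubation = enzyme-compound preincubation 30 min, then probe labeling 45 min, 25 °C | buffer or medium = Tris-NaCl-Pluronic buffer, pH 8.0 | compound = single dose 7.94 µM | also added = FP-Rh probe, 375 nM dispensing solution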
PAD4 inh: inhibitors of human PAD4; Q9UM07; recombinant PAD4, RCA probe fluorescence polarization; AID 485272; inhibition, % at 6.36 µM; actives 0.41% (n = 330,000);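 active means percent inhibition above a cutoff equal to the mean of all tested compounds plus 3 SD, cut at about 15% in these data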
Target sequence (Q9UM07 whole entry, looked up): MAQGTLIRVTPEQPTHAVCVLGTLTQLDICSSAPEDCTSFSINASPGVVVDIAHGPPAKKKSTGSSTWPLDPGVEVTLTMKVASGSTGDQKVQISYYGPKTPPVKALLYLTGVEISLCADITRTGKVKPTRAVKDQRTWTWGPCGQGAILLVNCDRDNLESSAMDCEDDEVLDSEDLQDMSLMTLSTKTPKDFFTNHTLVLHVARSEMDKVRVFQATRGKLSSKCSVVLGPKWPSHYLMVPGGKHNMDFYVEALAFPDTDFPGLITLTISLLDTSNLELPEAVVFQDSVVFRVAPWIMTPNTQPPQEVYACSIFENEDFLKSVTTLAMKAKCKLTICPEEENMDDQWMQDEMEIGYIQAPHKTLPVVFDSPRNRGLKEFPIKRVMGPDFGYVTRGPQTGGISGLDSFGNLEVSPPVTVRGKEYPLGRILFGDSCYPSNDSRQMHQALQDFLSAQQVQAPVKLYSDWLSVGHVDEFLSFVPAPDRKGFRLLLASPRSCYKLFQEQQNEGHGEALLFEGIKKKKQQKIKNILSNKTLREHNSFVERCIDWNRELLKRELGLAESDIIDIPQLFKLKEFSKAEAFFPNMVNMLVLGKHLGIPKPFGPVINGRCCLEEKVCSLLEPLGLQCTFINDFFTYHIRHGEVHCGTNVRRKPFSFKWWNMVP
PRMT1 inh: PRMT1 (human) inhibition, primary screen; recombinant PRMT1, activity-based probe fluorescence polarization; inhibition, % at 2.79 µM; actives 1.3% (n = 370,000); Q99873;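 active means inhibition above about 21% made by adding two undisclosed values, limit read from the data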
PME-1 inh: PME-1 (human) inhibition; recombinant PME-1, FP-Rh probe fluorescence polarization; inhibition, % at 5.9 µM; actives 0.53% (n = 320,000); AID 2130;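 active means inhibition above the campaign mean of all compounds plus 3 SD, cut at about 26% in these data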;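 further: competitive labeling of PME-1 active site by serine hydrolase directed probe; inhibitors block probe labeling so polarization falls and inhibition rises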
GSTO1 inh: GSTO1 inhibition, counter-screen for RBBP9 inhibitors. actives 1.1% (n = 300,000). AID 1974. P78417. recombinant GSTO1, activity-based probe fluorescence polarization. inhibition, % at 5.96 µM;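 active means inhibition above the campaign mean inhibition plus 3 SD, cut at about 35% in these data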
PRMT1 inh conf: PRMT1 (human) inhibition, FP confirmation; inhibition, % at 2.79 µM; actives 42% (n = 3,300); shares compounds with PRMT1 inh; recombinant His-PRMT1, activity-based probe fluorescence polarization; AID 687036;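 active means mean inhibition across replicates above the hit cutoff derived for the earlier primary screen, cut at about 22% in these data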
Hits are given with their value; . = inactive; / = not tested or not shown.

SMILES	Fam108B counter	RBBP9 inh	PAD4 inh	PRMT1 inh	PME-1 inh	GSTO1 inh	PRMT1 inh conf
COc1cc(N=c2ssnc2Cl)cc(OC)c1	.	.	.	63.4	.	.	91.9
C/C=C\C=C/C(=O)Nc1cccc(C2=NOC3(C2)C[C@@H](C(N)=O)N(C(=O)CCCCC)C3)c1 (stereo partly drawn)	.	/	.	25	.	.	65
CCCc1c(C(=O)N/N=C/c2ccc(-c3ccccc3)cc2)nnn1-c1nonc1N	/	/	/	.	/	/	/
C[n+]1cc2c3c(ccc2c2ccc4cc5c(cc4c21)OCO5)OCO3	/	/	/	61.4	/	/	85.4
S=C(NCc1ccco1)Nc1ccc(Br)cn1	.	/	.	.	.	.	/
COc1cc(OC)cc(N2C(=O)CC(N3CCC(C(=O)N4CCCCC4)CC3)C2=O)c1 (stereo not drawn)	/	/	/	77.9	/	/	.
COc1ccc(-c2cc(C(=O)N/N=C/c3cc(OC)c(OC)cc3OC)c3ccccc3n2)cc1	.	/	.	.	.	.	/
CCOC(=O)c1ccc(N2C(=O)CC(NC3CCN(C(=O)c4ccc(F)cc4)CC3)C2=O)cc1 (stereo not drawn)	.	.	.	.	.	.	/
CNc1nc2ccccc2n(C)c1=O	.	.	.	.	.	.	/
CC(=O)C1=C(c2ccccc2)OC(N)=C(C#N)C1c1ccccc1C (stereo not drawn)	.	.	.	.	.	.	/
N#C/C(=C\c1ccc(O)c(O)c1)C(=O)N1CCCC1	.	.	.	.	.	.	/
COc1ccc(C(c2nnnn2C(C)(C)C)N2CCN(C/C=C/c3ccccc3)CC2)cc1 (stereo not drawn)	/	/	/	34.9	/	/	.
CCNC(=O)C1(C)CCCN(Cc2ccc(Oc3ccccc3)cc2)C1 (stereo not drawn)	/	/	/	.	/	/	/
CN(C)c1cc(Nc2ccc(O)cc2)c([N+](=O)[O-])c2nonc12	.	.	.	.	.	.	/
O=C1Nc2ccccc2C1Cc1ccccc1 (stereo not drawn)	.	.	.	.	.	.	/
CC(=O)c1ccc(OC(=O)CCc2nc3ccccc3s2)cc1	.	.	.	74.8	.	.	27.2
CC(C)NC(=O)[C@@H]1CSC2c3ccccc3C(=O)N21 (stereo partly drawn)	/	/	/	.	/	/	/
Cc1ccc(-c2cc(C(=O)Nc3ccccn3)c3ccccc3n2)o1	.	.	.	.	.	.	/
COc1ccc2c(c1OC)C(=O)N1c3ccccc3N=C(c3ccc([N+](=O)[O-])cc3)CC21 (stereo not drawn)	.	.	.	32.1	.	.	.
COc1cccc2c1C(=O)c1c(O)c3c(c(O)c1C2=O)CC(O)(C(C)=O)CC3OC1CC(N(C)C)C(O)C(C)O1 (stereo not drawn)	/	/	/	193.2	/	/	154.1
CCOC(=O)c1sc2ncn(C(C)C(=O)OC)c(=O)c2c1C (stereo not drawn)	.	.	.	.	.	.	/
C=CCn1c(SCC(=O)OC(C)C)nnc1-c1ccc(C)cc1	/	/	/	39.8	/	/	.
O=C(O)Cc1sc(NCCc2ccccc2)nc1-c1ccc(F)cc1	.	/	.	.	.	.	/
Cc1ccc(CC(=O)N2CCN(S(=O)(=O)c3ccccc3)CC2)cc1C	.	/	.	.	.	.	/
Cc1cc(C)c2c(=O)n(CC(=O)N3CCC(Cc4ccccc4)CC3)sc2n1	/	.	/	/	/	/	/
SMILES	Fam108B counter	RBBP9 inh	PAD4 inh	PRMT1 inh	PME-1 inh	GSTO1 inh	PRMT1 inh conf
Cc1ccccc1NC(=O)CC1SC(=NC2CCCCC2)NC1=O (stereo not drawn)	.	.	.	32	.	.	.
CCCCCOc1ccc(C(=O)CCN2CCOCC2)cc1	.	/	.	26	.	.	.
N#Cc1ccc(Oc2cccc3cccnc23)c([N+](=O)[O-])c1	.	/	.	26.5	.	.	.
O=C(CCl)Nc1ncc(S(=O)(=O)c2ccc([N+](=O)[O-])cc2)s1	/	/	.	33.2	/	/	.
CCCCCC(=O)Nc1cc(S(=O)(=O)O)cc2cc(S(=O)(=O)O)cc(O)c12	/	/	/	44.6	/	/	56.7
N#Cc1c(N)n(-c2ccc(C(=O)O)cc2)c2nc3ccccc3nc12	.	.	.	.	.	.	/

Compound activity deposited in PubChem BioAssay by The Scripps Research Institute Molecular Screening Center.
